Bioassay records: PubChem BioAssay, SRMLSC
H69AR inhibit: proliferation blockers of H69AR lung cancer cells, primary screen, cell-based, human, 86K library; viability, % at 10 µM; 6% of 85,000 active; H69AR lung tumor viability, ATP luminescence, 72 h; hits give low values; AID 598, 2007;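 active means viability at or below 40%; inactive means viability above 40%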;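 further: multidrug resistant small cell line overexpressing MRP-1 efflux transporter; 100% = mean luminescence of untreated control wells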
Lung fibro prol: antiproliferative effect on LL 47 fibroblasts – human, LL 47 cells, CellTiter-Glo luminescence, primary screen | LL 47 human lung fibroblast viability, ATP luminescence; hits give low values | viability, % at 10 µM | 1.1% of 85,000 active;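 active means viability at or below 50% in the single dose screen; inactive means viability above 50%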;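 further: compound exposure lasted 72 h before the ATP readout; 100% = median luminescence of untreated cell-only wells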
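Material: Human LL 47 lung fibroblast cells | Input: 1,150 cells/well | Buffer or medium: IMEM plus 15% FBS | Compound dosing: 0.1% DMSO in all compound wells | Times: Overnight cell rest, 72 h compound treatment at 37 °C | Signal: CellTiter-Glo luminescence measuring cellular ATP | Measure: % viability versus median cells-only luminescence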
HUVEC prolif 384: inhibitors of HUVEC proliferation, primary screen, cell-based, 384-well; CellTiter-Glo luminescence, 72 h; hits give low values; viability, % at 10 µM (by protocol); 1.1% of 86,000 active; AID 648, 2007;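 active means viability at or below 30%; inactive means viability above 30%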;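 further: 100% = median luminescence of DMSO-only cell control wells on each plate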
bCat KO growth: primary screen for growth suppressors in beta-catenin knockout HCT116 cells (colon tumor, human); HCT116 beta-catenin knockout viability, CellTiter-Glo, 60 h; hits give low values; AID 818, 2007; viability, % at 10 µM; 1.5% of 140,000 active;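 active means viability at or under a set limit, the compound median less 4 SD, cut at about 6% in these data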;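 further: 0% = Hyamine 1622 control at 20 µM and 100% = untreated cell control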
PTEN del growth: growth suppression of PTEN-null HCT116, primary screen, cell-based, CellTiter-Glo; HCT116 PTEN-null viability, 60 h; hits give low values; viability, % at 10 µM; 1.2% of 140,000 active;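 active means viability at or below a set limit, 4 SD under the median of all tested compounds, cut at about 3.7% in these data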;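 further: PTEN knockout HCT116 line with beta catenin targeted HCT116 as companion control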
* = called active by the depositor; nt = no result shown. Only a selection was taken, and hits are over-represented in it overall.

SMILES	H69AR inhibit	Lung fibro prol	HUVEC prolif 384	bCat KO growth	PTEN del growth
CCCCCCc1cc2cc(C(=O)Nc3cccc(OC)c3)c(=O)oc2cc1O	nt	nt	nt	5.3*	5
O=S(=O)(c1ccc(F)cc1)N(CCO)CC(O)Cn1c2ccccc2c2ccccc21 (stereo not drawn)	13*	99	55	84	76
O=c1c2ccccc2c(C=Nc2cccc(O)c2)c(O)n1-c1ccc2c(c1)OCO2	nt	nt	nt	3.7*	9
Cc1ccc(C(C(=O)NC2CCCC2)N(Cc2ccc3c(c2)OCO3)C(=O)Cc2cccs2)cc1 (stereo not drawn)	64	67	85	89	78
O=C(CC(SCc1ccco1)c1ccc(O)cc1)c1cccs1 (stereo not drawn)	13*	86	74	11	20
CCCc1nc(SCC(=O)NCc2ccc3c(c2)OCO3)c2c(=O)n(C)c(=O)n(C)c2n1	13*	102	50	nt	nt
O=C(CC1SC(=Nc2ccccc2)N(Cc2ccccn2)C1=O)Nc1ccc(Br)cc1 (stereo not drawn)	nt	nt	nt	54	58
O=C(/C=C/c1c(F)cccc1Cl)c1ccc(F)cc1	nt	nt	nt	4.3*	2.4*
COc1ccc(-n2ncc3c(N4CCN(c5cc(C)ccc5C)CC4)ncnc32)cc1	64	89	67	62	67
CCOc1ccc2nc(NC(=O)CN3CCC(n4nnc5cc(C(F)(F)F)ccc54)CC3)sc2c1	38*	89	86	65	64
CC(C)(C)n1ncc2c(=O)n(CC(=O)N3CCCCCC3)cnc21	nt	nt	nt	93	102
COc1cc2c(cc1NC(=O)CSc1nnc(Cc3cccs3)n1Cc1ccco1)oc1ccccc12	37*	92	78	40	46
c1ccc2nc3c(cc2c1)CCCCCC3	90	102	108	98	104
O=C/C(=C\Nc1ccc(Cl)cn1)c1nc2cc(Cl)ccc2o1	38*	89	35	68	56
COc1ccccc1C(c1nnnn1Cc1ccco1)N1CCN(c2cccc(C)c2C)CC1 (stereo not drawn)	76	92	92	23	32
Cc1nn2c(NCCCN(C)C)c3c(nc2c1-c1ccccc1)CCC3	6.6*	10*	56	2.4*	1.7*
COCCCNC(=O)c1cc2c(s1)CS(=O)(=O)C2	98	101	100	98	96
COc1ccc(N(C2CSC2)S(=O)(=O)c2ccccc2)cc1	90	98	91	80	80
O=C(Cc1ccc(F)cc1)Nc1ccccc1Sc1ccccc1	nt	nt	nt	90	89
CC1(c2ccc(Cl)cc2Cl)OCC(Cn2ccnc2)O1 (stereo not drawn)	34*	95	83	71	57
O=C(NC1CCCC1)C1CCC(=O)N1CCc1ccccc1 (stereo not drawn)	98	109	95	96	101
O=C(Nc1ccc2c(c1)OCO2)N1CCN(C/C=C/c2ccccc2)CC1	81	99	93	103	92
COc1cccc2cc(C(=O)NCc3ccco3)c(=O)oc12	nt	nt	nt	91	98
CCOc1ccccc1NC(=O)c1nc[nH]c1C(=O)Nc1ccccc1OCC	56	81	75	85	81
Cc1ccc(-c2ccc(=O)n(CC(=O)N3CCN(c4cccc(C)c4)C(C)C3)n2)cc1 (stereo not drawn)	89	114	104	85	83
SMILES	H69AR inhibit	Lung fibro prol	HUVEC prolif 384	bCat KO growth	PTEN del growth
Brc1ccc2[nH]c3c(N4CCc5ccccc5C4)ncnc3c2c1	6.3*	78	55	22	18
Cc1cc(NCCCO)n2c(nc3ccccc32)c1C#N	nt	nt	nt	104	98
O=C(Nc1ccccc1-c1nc2ccccc2s1)c1ccco1	37*	83	46	71	65
Cc1ccc(Cc2cnc(NC(=O)c3cccs3)s2)cc1	17*	78	56	37	28
CCOC(=O)c1[nH]c(C)c(C(=O)NCc2ccc(C)cc2)c1C	91	97	59	91	68
CCc1c(C)nc(N)n2c(SCC(=O)N3CCN(c4ccccc4F)CC3)nnc12	93	99	102	nt	nt
CCC(=O)OCC(=O)Nc1cc(C)c(C)cc1[N+](=O)[O-]	nt	nt	nt	88	95
